For orientation: IC50 means the midpoint of a concentration-inhibition curve. The MIC is the lowest concentration that inhibits growth of the organism. The low end stands for greater potency, the high end for weaker potency.

This is an account of results in ChEMBL document CHEMBL1157063, “Gymnochromes E and F, cytotoxic phenanthroperylenequinones from a deep-water crinoid, Holopus rangii” (J Nat Prod, 2010).

One experiment deals with Candida albicans. Kind of experiment: Antifungal activity against Candida albicans after 18 hrs by microdilution broth method. In kind it is functional, organism-based. Put shortly: (§1)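 Reference strains: S. aureus ATCC 29213, methicillin-resistant S. aureus ATCC 700787, P. aeruginosa ATCC 27853 and C. albicans ATCC 44506. Method as previously described elsewhere.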
(In general: Dilution methods test growth across graded concentrations, often in twofold steps.)

For experiment [1], the system named is PANC-1. The experiment is described as follows: Cytotoxicity against human PANC1 cells at 6.4 uM after 48 hrs by MTT assay. In kind it is functional, cell-based. (In general: Tetrazolium dyes change colour on reduction, which living cells bring about.)
For experiment [2], the system named is NCI/ADR-RES. Kind of experiment: Cytotoxicity against human NCI/ADR-RES cells after 48 hrs by MTT assay. In kind it is functional, cell-based. The procedure, abridged: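 NCI/ADR-RES (formerly MCF-7/ADR) is a multidrug-resistant human ovarian carcinoma line from the NCI-Frederick tumor/cell line repository. It was scored for inhibition of proliferation using a previously described protocol. Each sample was run at least three times to derive the final IC50.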

Experiment [3] has as its system DLD-1. The experiment is described as follows: Cytotoxicity against human DLD1 cells at 6.4 uM after 48 hrs by MTT assay. In kind it is functional, cell-based.
In experiment [4] the test system is NCI/ADR-RES. The experiment is described as follows: Cytotoxicity against human NCI/ADR-RES cells at 5.2 uM after 48 hrs by MTT assay. It is filed as functional, cell-based.
Experiment [5] deals with PANC-1. The experiment is described as follows: Cytotoxicity against human PANC1 cells at 5.2 uM after 48 hrs by MTT assay. In kind it is functional, cell-based.
Experiment [6] relates to DLD-1. Kind of experiment: Cytotoxicity against human DLD1 cells at 5.2 uM after 48 hrs by MTT assay. In kind it is functional, cell-based.
A further experiment deals with Histone deacetylase 1 (Homo sapiens, UniProt Q13547). Kind of experiment: Inhibition of human HDAC1 assessed as [3H]acetate release after 90 mins by scintillation counting.
Histone deacetylase 1, sequence (Q13547 whole entry): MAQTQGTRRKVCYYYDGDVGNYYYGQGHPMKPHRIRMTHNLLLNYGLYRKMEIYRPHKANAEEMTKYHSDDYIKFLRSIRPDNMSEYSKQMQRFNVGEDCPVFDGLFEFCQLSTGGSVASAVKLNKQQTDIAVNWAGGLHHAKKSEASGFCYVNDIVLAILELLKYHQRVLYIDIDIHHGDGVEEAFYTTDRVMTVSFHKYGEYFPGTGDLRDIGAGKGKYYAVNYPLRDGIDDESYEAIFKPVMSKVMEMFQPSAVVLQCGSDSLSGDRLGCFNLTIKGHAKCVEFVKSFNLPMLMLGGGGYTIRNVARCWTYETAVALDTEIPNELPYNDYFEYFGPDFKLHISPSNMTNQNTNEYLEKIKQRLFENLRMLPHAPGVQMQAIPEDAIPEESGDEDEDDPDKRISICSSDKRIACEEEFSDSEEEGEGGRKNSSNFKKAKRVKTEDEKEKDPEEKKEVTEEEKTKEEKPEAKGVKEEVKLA
In experiment [7] the target is Induced myeloid leukemia cell differentiation protein Mcl-1 (Homo sapiens, UniProt Q07820). Kind of experiment: Inhibition of MCL1 binding to Bak by FRET assay.
Induced myeloid leukemia cell differentiation protein Mcl-1, sequence (Q07820 whole entry): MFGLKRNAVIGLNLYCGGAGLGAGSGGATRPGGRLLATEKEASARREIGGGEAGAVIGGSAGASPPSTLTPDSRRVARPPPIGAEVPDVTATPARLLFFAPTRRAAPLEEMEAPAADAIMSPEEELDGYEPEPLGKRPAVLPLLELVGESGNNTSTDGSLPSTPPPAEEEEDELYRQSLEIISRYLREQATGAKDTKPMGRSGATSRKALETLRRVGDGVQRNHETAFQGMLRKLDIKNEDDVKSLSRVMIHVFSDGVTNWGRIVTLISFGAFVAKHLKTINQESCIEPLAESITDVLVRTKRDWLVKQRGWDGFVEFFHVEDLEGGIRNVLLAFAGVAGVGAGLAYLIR
Experiment [8] concerns Staphylococcus aureus. Kind of experiment: Antibacterial activity against Staphylococcus aureus after 18 hrs by microdilution broth method. It is filed as functional. The procedure, abridged: as §1
The test system of experiment [9] is Staphylococcus aureus. Kind of experiment: Antibacterial activity against methicillin-resistant Staphylococcus aureus after 18 hrs by microdilution broth method. In kind it is functional. The procedure, abridged:
as §1

The subject of another experiment is Pseudomonas aeruginosa. Kind of experiment: Antibacterial activity against Pseudomonas aeruginosa after 18 hrs by microdilution broth method. It is filed as functional, organism-based. The procedure, abridged:
as §1

Molecules are shown by their SMILES. ≈ marks a conversion by molar mass, not a printed value. Calls of active or inactive are those of the source. The calls are words filed in the database; no cut-off is given here.

`O=C(O)c1cc(O)c2c(c1)C(=O)c1cc(O)cc(O)c1C2=O`: the result in the experiment with Candida albicans, in the experiment with PANC-1 [1], in the experiment on NCI/ADR-RES [2], with DLD-1 [3], in the experiment on NCI/ADR-RES [4] and with PANC-1 [5] was inactive. Moreover, the outcome (with DLD-1 [6]; at Histone deacetylase 1; in [7]; in the experiment on Staphylococcus aureus [8]; with Staphylococcus aureus [9]; in the experiment with Pseudomonas aeruginosa) was inactive.
In the case of `CCC[C@@H](O)Cc1c(Br)c(O)c2c(=O)c3c(O)cc(O)c4c5c(O)cc(O)c6c(=O)c7c(O)c(Br)c(C[C@H](C)O)c8c1c2c(c34)c(c65)c78` [GYMNOCHROME E], the outcome in the experiment with Candida albicans, with PANC-1 [1], with DLD-1 [3] and in the experiment with Pseudomonas aeruginosa was inactive. The IC50 in the experiment on NCI/ADR-RES [2] was determined as 3.5 µM; at Histone deacetylase 1, 10.9 µM. Further, the minimal inhibitory concentration (MIC) in the experiment with Staphylococcus aureus [8] and in the experiment with Staphylococcus aureus [9] was 25 µg/mL (≈ 32.1 µM) in each case.
In the case of `CCC[C@@H](O)Cc1c(Br)c(O)c2c(=O)c3c(O)c(Br)c(O)c4c5c(O)c(Br)c(O)c6c(=O)c7c(O)c(Br)c(C[C@H](O)CCC)c8c1c2c(c34)c(c65)c78` [GYMNOCHROME F], the result in the experiment with Candida albicans, with NCI/ADR-RES [4], in the experiment on PANC-1 [5], in the experiment with DLD-1 [6] and with Pseudomonas aeruginosa was inactive. Besides, the IC50 in experiment [7] is 3.3 µM. Further, the minimum inhibitory concentration (MIC) against Staphylococcus aureus [8] and in the experiment with Staphylococcus aureus [9] was 12.5 µg/mL (≈ 13 µM) throughout.
As to `O=C(O)c1cc(O)c2c(c1)C(=O)c1cc(O)c(Br)c(O)c1C2=O`, the outcome with Candida albicans, in the experiment on PANC-1 [1], in the experiment with NCI/ADR-RES [2], in the experiment with DLD-1 [3], with NCI/ADR-RES [4] and in the experiment on PANC-1 [5] was inactive. The result (in the experiment on DLD-1 [6]; at Histone deacetylase 1; in [7]; with Staphylococcus aureus [8]; in the experiment with Staphylococcus aureus [9]; in the experiment on Pseudomonas aeruginosa) was inactive.
